Here are results for 42 compounds from ChEMBL document CHEMBL5576116, “Structural modification of the propyl linker of cjoc42 in combination with sulfonate ester and triazole replacements for enhanced gankyrin binding and anti-proliferative activity” (Bioorg Med Chem, 2024).

For data set [1], the system named is HuH-6. In words: Antiproliferative activity against human HuH-6 cells incubated for 72 hrs by MTT assay. The format is functional, cell-based. Particulars: HuH-6, 72 h. Summed up: (§1)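 Cells kept in DMEM with 10% FBS and 1% penicillin/streptomycin, seeded at 2.5 x 10^4 cells/well and left 24 h before drug. Exposed to increasing compound concentrations for 72 h at 37 °C, 5% CO2. MTT dye (5.4 mg/mL) added for 3 h at 37 °C, formazan dissolved in DMSO, A570 read. 6–8 replicates per treatment; IC50 from dose–response curves.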

Data set [2] is described as follows: Cytotoxicity against HEK293 cells. The format is toxicity, cell-based. The settings on record: human. An outline of the steps: as §1
Data set [3] relates to HuH-6. In words: Upregulation of Rb protein level in human HuH-6 cells at 0.82 to 3.3 uM incubated for 48 hrs by Western blotting analysis. The data set is classed as functional, cell-based. The settings on record: dose 0.82-3.3 µM. Summed up:
(§2)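 HuH6 cells in 10 cm dishes exposed to varying compound concentrations or vehicle (0.25% DMSO final) for 48 h. Harvested in cold PBS, lysed in RIPA plus protease/phosphatase inhibitors for 60 min on ice. 15 μg protein on reducing SDS-PAGE, transferred to PVDF, immunoblotted for p53, Rb and gankyrin with cyclophilin as reference; ECL detection. Run in duplicate.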

The target in data set [4] is T1, 26S proteasome non-ATPase regulatory subunit 10 (Homo sapiens) (UniProt O75832).
T1 sequence (whole entry): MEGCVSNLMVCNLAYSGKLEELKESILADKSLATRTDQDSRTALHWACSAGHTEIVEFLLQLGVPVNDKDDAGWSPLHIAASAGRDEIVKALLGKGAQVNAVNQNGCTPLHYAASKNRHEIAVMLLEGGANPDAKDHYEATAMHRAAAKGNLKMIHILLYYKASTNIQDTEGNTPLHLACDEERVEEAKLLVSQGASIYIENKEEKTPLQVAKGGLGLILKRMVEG
In words: Binding affinity to gankyrin in human HuH-6 cells assessed as thermal stability incubated for 5 hrs by CETSA. The data set is classed as cell-based. An outline of the steps:
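HuH6 cells treated for 5 h with compound or vehicle, 0.25% DMSO final. Harvested cells split into six aliquots heated at 50, 53, 56, 59, 62 or 65 °C. Lysed in RIPA with protease/phosphatase inhibitors, 60 min on ice. 15 μg protein run on reducing SDS-PAGE, blotted to PVDF, probed for gankyrin with β-actin reference, ECL detection. Melt curve mean ± SD, n = 3.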

In the next data set the test system is HepG2. In words: Antiproliferative activity against human HepG2 cells incubated for 72 hrs by MTT assay. The format is functional, cell-based. Particulars: HepG2, 72 h. On the technique in general: Formazan colour is commonly taken as a measure of viable cells.
The subject of a further data set is Huh-7. In words: Antiproliferative activity against human HuH-7 cells incubated for 72 hrs by MTT assay. The data set is classed as functional, cell-based. Particulars: Huh-7, 72 h. An outline of the steps:
as §1

For data set [5], the system named is HuH-6. In words: Effect on gankyrin protein level in human HuH-6 cells at 0.82 to 3.3 uM incubated for 48 hrs by Western blotting analysis. The data set is classed as functional, cell-based. Particulars: dose 0.82-3.3 µM. An outline of the steps: as §2
In data set [6] the test system is HuH-6. In words: Induction of cell cycle arrest in human HuH-6 cells assessed as decrease in S phase cells at 3.3 uM incubated for 72 hrs PI/RNAase staining based flow cytometry analysis. The data set is classed as functional. An outline of the steps:
(§3)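 HuH6 cells treated 72 h with compound or vehicle (0.25% DMSO final), harvested in cold PBS, normalized, fixed in 70% ethanol at −20 °C overnight. Pellet stained with PI/RNase for 30 min at 37 °C, then analyzed by flow and imaging cytometry. Mean ± SD, n = 3; one-way ANOVA, P < 0.05 significant.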

Data set [7] deals with HuH-6. In words: Induction of cell cycle arrest in human HuH-6 cells assessed as accumulation of cells at […] phase at 3.3 uM incubated for 72 hrs PI/RNAase staining based flow cytometry analysis. The format is functional. Summed up:
as §3

The subject of data set [8] is HuH-6. In words: Upregulation of p53 protein level in human HuH-6 cells at 0.82 to 3.3 uM incubated for 48 hrs by Western blotting analysis. The settings on record: dose 0.82-3.3 µM. The data set is classed as functional, cell-based. Summed up:
as §2
On the technique in general: Immunoblotting shows a protein as a band on a membrane.

Another data set has as its system Hep 3B2. In words: Antiproliferative activity against human Hep3B cells incubated for 72 hrs by MTT assay. The format is functional, cell-based.

Structures are written as SMILES. Calls of active or inactive are those of the source. The calls are words filed in the database; no cut-off is given here. Bounds are passed on as bounds.

Turning to `COC(=O)c1ccc(-n2cc(CCOS(=O)(=O)c3ccc(C)cc3)nn2)cc1`, in the data set with HuH-6 [1], the IC50 (commonly the concentration at which inhibition is half-maximal) is greater than 50 µM.

`Cc1ccc(C(=O)NCCCCNC(=O)c2ccc(C)cc2)cc1` had a 50% inhibitory concentration (IC50) in the data set with HuH-6 [1] greater than 50 µM.

`COc1ccc(C(=O)NCCCNC(=O)c2ccc(-c3ccccc3)cc2)cc1`: the IC50 with HuH-6 [1] was found to be 2.4 µM; in data set [2], 3.3 µM.

In the case of `Cc1ccc(C(=O)NCCNC(=O)c2ccc(C)cc2)cc1`, the midpoint of inhibition in the data set on HuH-6 [1], the IC50, lay at 30.2 µM. In other words, the double-digit micromolar range.

As to `Cc1ccc(NC(=O)CCCC(=O)Nc2ccc(C)cc2)cc1`, in the data set on HuH-6 [1], the IC50 is greater than 50 µM.

In turn, `COC(=O)c1ccc(NC(=O)CCC(=O)Nc2ccc(-c3ccccc3)cc2)cc1` had a concentration for half-maximal inhibition (IC50) with HuH-6 [1] greater than 50 µM.

In the data set with HuH-6 [1], `COC(=O)c1ccc(C(=O)NCCCCNC(=O)c2ccc(C(=O)OC)cc2)cc1` displayed an IC50 greater than 50 µM.

Consider `Cc1ccc(NC(=O)CC(=O)Nc2ccc(C)cc2)cc1`, for which, in the data set with HuH-6 [1], the IC50 was greater than 50 µM.

For the compound `Cc1ccc(CNC(=O)Nc2ccc(C)cc2)cc1`, in the data set with HuH-6 [1], the IC50 was greater than 50 µM.

Compound `COC(=O)c1ccc(NC(=O)Nc2ccc(C)cc2)cc1` had an IC50 in the data set on HuH-6 [1] of 38.8 µM.

On to `COC(=O)c1ccc(-n2cc(CNC(=O)c3ccc(C)cc3)nn2)cc1`, for which the IC50 in the data set on HuH-6 [1] is greater than 50 µM.

Regarding `O=C(NCCCCNC(=O)c1ccc(C(F)(F)F)cc1)c1ccc(-c2ccccc2)cc1`, the IC50 in the data set on HuH-6 [1] was greater than 50 µM.

Consider `Cc1ccc(NC(=O)CCC(=O)Nc2ccc(C)cc2)cc1`, for which the 50% inhibitory concentration (IC50) in the data set on HuH-6 [1] is greater than 50 µM.

In the data set with HuH-6 [1], `Cc1ccc(NC(=O)Nc2ccc(C)cc2)cc1` showed a concentration for half-maximal inhibition (IC50) greater than 50 µM.

As to `COC(=O)c1ccc(C(=O)NCCCCNC(=O)c2ccc(C)cc2)cc1`, the IC50 with HuH-6 [1] was greater than 50 µM.

`COC(=O)c1ccc(NC(=O)CCCCC(=O)Nc2ccc(C(=O)OC)cc2)cc1` showed an IC50 in the data set with HuH-6 [1] greater than 50 µM.

For the compound `COc1ccc(CNC(=O)NS(=O)(=O)c2ccc(C)cc2)cc1`, the IC50 in the data set with HuH-6 [1] is greater than 50 µM.

As to `COC(=O)c1ccc(-n2cc(CCNC(=O)c3ccc(C)cc3)nn2)cc1`, the IC50 in the data set on HuH-6 [1] is greater than 50 µM.

Consider `COC(=O)c1ccc(C(=O)NCCCNC(=O)c2ccc(C(=O)OC)cc2)cc1`, for which the IC50 in the data set with HuH-6 [1] was 19.8 µM; in [2] it was greater than 50 µM.

On to `COC(=O)c1ccc(NC(=O)CCCCC(=O)Nc2ccc(C)cc2)cc1`, for which, in the data set on HuH-6 [1], the IC50 was greater than 50 µM.

Turning to `COC(=O)c1ccc(-n2cc(CCCCNC(=O)c3ccc(C)cc3)nn2)cc1`, the 50% inhibitory concentration (IC50) with HuH-6 [1] stood at 19.5 µM.

`Cc1ccc(CNC(=O)NS(=O)(=O)c2ccc(C)cc2)cc1`: the IC50 in the data set on HuH-6 [1] was greater than 50 µM.

As to `COC(=O)c1ccc(C(=O)NCCCCNC(=O)c2ccc(-c3ccccc3)cc2)cc1`, in the data set on HuH-6 [1], the IC50 is greater than 50 µM.

As to `COC(=O)c1ccc(C(=O)NCCNC(=O)c2ccc(C(=O)OC)cc2)cc1`, the half-maximal inhibitory concentration (IC50) with HuH-6 [1] is greater than 50 µM.

The compound `Cc1ccc(NC(=O)CCCCC(=O)Nc2ccc(C)cc2)cc1` displayed an IC50 in the data set on HuH-6 [1] greater than 50 µM.

Consider `Cc1ccc(C(=O)NCCCCNC(=O)c2ccc(-c3ccccc3)cc2)cc1`, for which the IC50 in the data set on HuH-6 [1] is greater than 50 µM.

Compound `Cc1ccc(C(=O)NCCCNC(=O)c2ccc(C)cc2)cc1` registered a 50% inhibitory concentration (IC50) with HuH-6 [1] greater than 50 µM.

As for `COC(=O)c1ccc(C(=O)NCCCNC(=O)c2ccc(C)cc2)cc1`, the IC50 with HuH-6 [1] was greater than 50 µM.

In the data set with HuH-6 [1], `Cc1ccc(C(=O)NCCCNC(=O)c2ccc(-c3ccccc3)cc2)cc1` had an IC50 of 20.3 µM.

`COC(=O)c1ccc(C(=O)NCCCNC(=O)c2ccc(-c3ccccc3)cc2)cc1`: the IC50 in the data set on HuH-6 [1] is greater than 50 µM.

Turning to `COC(=O)c1ccc(NC(=O)CCC(=O)Nc2ccc(C(=O)OC)cc2)cc1`, the result (in the data set with HuH-6 [3]; in [4]; in the data set with HuH-6 [6]; in the data set with HuH-6 [7]; in the data set on HuH-6 [8]) was Active. Also, the IC50 is 24 µM with HepG2; greater than 50 µM with Huh-7; 3.3 µM with HuH-6 [1]; greater than 50 µM in data set [2]; greater than 50 µM in the data set on Hep 3B2. Further, the outcome with HuH-6 [5] was inactive.

`COC(=O)c1ccc(-n2cc(CCCOS(=O)(=O)c3ccc(C)cc3)nn2)cc1`: in the data set on HuH-6 [1], the IC50 was greater than 50 µM.

`COC(=O)c1ccc(NC(=O)CC(=O)Nc2ccc(C(=O)OC)cc2)cc1` came in with a 50% inhibitory concentration (IC50) with HuH-6 [1] greater than 50 µM.

Consider `Cc1ccc(NC(=O)NS(=O)(=O)c2ccc(C)cc2)cc1`, for which, in the data set on HuH-6 [1], the IC50 was greater than 50 µM.

Compound `COC(=O)c1ccc(C(=O)NCCNC(=O)c2ccc(C)cc2)cc1` registered an IC50 with HuH-6 [1] of 31 µM.

With `COC(=O)c1ccc(CNC(=O)NS(=O)(=O)c2ccc(C)cc2)cc1`, the IC50 in the data set on HuH-6 [1] was greater than 50 µM.

Compound `COc1ccc(CNC(=O)Nc2ccc(C)cc2)cc1` yielded a half-maximal inhibitory concentration (IC50) in the data set on HuH-6 [1] greater than 50 µM.

On to `COC(=O)c1ccc(-n2cc(CCCCOS(=O)(=O)c3ccc(C)cc3)nn2)cc1`, for which the IC50 in the data set on HuH-6 [1] is greater than 50 µM.

`COC(=O)c1ccc(NC(=O)NS(=O)(=O)c2ccc(C)cc2)cc1` had an IC50 with HuH-6 [1] greater than 50 µM.

The compound `COC(=O)c1ccc(NC(=O)CCCC(=O)Nc2ccc(C(=O)OC)cc2)cc1` returned an IC50 with HuH-6 [1] of 14.1 µM.

The compound `COC(=O)c1ccc(CNC(=O)Nc2ccc(C)cc2)cc1` came in with a concentration for half-maximal inhibition (IC50) in the data set on HuH-6 [1] greater than 50 µM.

The compound `O=C(NCCCNC(=O)c1ccc(C(F)(F)F)cc1)c1ccc(-c2ccccc2)cc1` registered an IC50 in the data set on HuH-6 [1] greater than 50 µM.
